Test results: ChEMBL document CHEMBL4477160, “Methylbenzene-Containing Polyketides from a Streptomyces that Spontaneously Acquired Rifampicin Resistance: Structural Elucidation and Biosynthesis” (J Nat Prod, 2016)
Activity calls are given as the source filed them.

How the values were obtained:
SK-OV-3 = assay: Cytotoxicity against human SKOV3 cells assessed as decrease in cell viability at 0.01 to 100 uM after 72 hrs by WST-8 assay; assay type: functional, cell-based
Homo sapiens = organism: Homo sapiens; assay: Cytotoxicity against human ACC-MESO1 cells assessed as decrease in cell viability at 0.01 to 100 uM after 72 hrs by WST-8 assay; assay type: functional, cell-based
Escherichia coli = assay: Antimicrobial activity against Escherichia coli assessed as decrease in cell viability at 1.56 to 100 uM after 24 hrs; assay type: functional, organism-based
Method in brief: (§1)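 Compounds in DMSO dispensed at a range of concentrations into 384-well plates. Each test strain was grown to OD620 ~0.5, diluted 2000-fold in LB medium and added to the wells. Plates were incubated 24 h at 37 °C. Viability was read as absorbance at 620 nm.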

Staphylococcus aureus = assay: Antimicrobial activity against Staphylococcus aureus assessed as decrease in cell viability at 1.56 to 100 uM after 24 hrs; assay type: functional, organism-based; method in brief: as §1
Bacillus subtilis = assay: Antimicrobial activity against Bacillus subtilis assessed as decrease in cell viability at 1.56 to 100 uM after 24 hrs; assay type: functional, organism-based; method in brief: as §1
Micrococcus luteus = assay: Antimicrobial activity against Micrococcus luteus assessed as decrease in cell viability at 1.56 to 100 uM after 24 hrs; assay type: functional, organism-based; method in brief: as §1
Jurkat = assay: Cytotoxicity against human Jurkat cells assessed as decrease in cell viability at 0.01 to 100 uM after 72 hrs by WST-8 assay; assay type: functional, cell-based

Measured: Activity

Cc1ccccc1/C=C/CCC(=O)NC1=C(O)CCC1=O
inactive: all assays above

Cc1ccccc1/C=C/C=C/C=C/C=C/C(=O)NC1=C(O)CCC1=O
inactive: all assays above
